Data reported in ChEMBL document CHEMBL4732185, “Synthesis, biological evaluation and structure-activity relationship of novel dichloroacetophenones targeting pyruvate dehydrogenase kinases with potent anticancer activity” (Eur J Med Chem, 2021).
Active and inactive are the calls of the source. The rule behind the calls is not given here.

Assays:
A549 [1] = assay: Antiproliferative activity against human A549 cells assessed as growth inhibition at 1 uM after 72 hrs by MTT assay relative to control; type: functional; settings: for inhibition of growth at 1 µM: read-out: GI
Outline: (§1)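 Single-concentration MTT screen on MCF-7 and A549 cells grown in DMEM + 10% FBS. Cells at 3000–6000/well, cultured overnight, then given compound in buffer with 1% DMSO for 72 h. MTT (0.5 mg/mL) added for 4 h, formazan dissolved in DMSO, A570 read. Percent inhibition reported as the average ± S.D. of three independent measurements.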

MCF7 [2] = assay: Antiproliferative activity against human MCF7 cells assessed as growth inhibition at 10 uM after 72 hrs by MTT assay relative to control; type: functional; settings: for inhibition of growth at 10 µM: read-out: GI; outline: as §1
Homo sapiens = species on record: Homo sapiens; assay: Inhibition of PDK (unknown origin) using RYHGHSMSDP as substrate at 1 uM after 30 mins by Kinase-Glo luminescent assay
MCF7 [3] = assay: Antiproliferative activity against human MCF7 cells assessed as growth inhibition at 1 uM after 72 hrs by MTT assay relative to control; type: functional; settings: for inhibition of growth at 1 µM: read-out: GI; outline: as §1
A549 [4] = assay: Antiproliferative activity against human A549 cells assessed as growth inhibition at 10 uM after 72 hrs by MTT assay relative to control; type: functional; settings: for inhibition of growth at 10 µM: read-out: GI; outline: as §1
PC-3 = assay: Antiproliferative activity against human PC3 cells assessed as growth inhibition after 72 hrs by MTT assay; type: functional, cell-based
Outline: (§2)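 MTT viability assay. Cancer lines seeded at 3000–6000 cells/well and L02 at 7000 cells/well, cultured overnight, then exposed to a full dose range for 72 h. MTT (0.5 mg/mL) added for 4 h, supernatant removed, formazan dissolved in DMSO, absorbance read at 570 nm. IC50 taken as the mean of three independent experiments. Cells grown in DMEM + 10% FBS, 37 °C, 5% CO2.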

A549 [5] = assay: Antiproliferative activity against human A549 cells assessed as growth inhibition after 72 hrs by MTT assay; type: functional, cell-based; outline: as §2
A-375 = assay: Antiproliferative activity against human A375 cells assessed as growth inhibition after 72 hrs by MTT assay; type: functional, cell-based; outline: as §2
SH-SY5Y = assay: Antiproliferative activity against human SHSY-5Y cells assessed as growth inhibition after 72 hrs by MTT assay; type: functional, cell-based; outline: as §2
HCT-116 = assay: Antiproliferative activity against human HCT-116 cells assessed as growth inhibition after 72 hrs by MTT assay; type: functional, cell-based; outline: as §2
[6] = Inhibition of PDK (unknown origin) using RYHGHSMSDP as substrate after 30 mins by Kinase-Glo luminescent assay; set-up: species or system Homo sapiens
L02 = assay: Cytotoxicity against human L02 cells assessed as reduction in cell viability after 72 hrs by MTT assay; type: cell-based; outline: as §2
MCF7 [7] = assay: Antiproliferative activity against human MCF7 cells assessed as growth inhibition after 72 hrs by MTT assay; type: functional, cell-based; outline: as §2
[8] = Homo sapiens, PC-3, 72 h, read-out: IC50
[9] = Homo sapiens, A549, 72 h, read-out: IC50
[10] = Homo sapiens, A-375, 72 h, read-out: IC50
[11] = Homo sapiens, SH-SY5Y, 72 h, read-out: IC50
[12] = Homo sapiens, HCT-116, 72 h, read-out: IC50
[13] = Homo sapiens, L02, 72 h, read-out: IC50
[14] = Homo sapiens, MCF7, 72 h, read-out: IC50

inhibition (Homo sapiens) | Compound | inhibition of growth at 1 µM (A549 [1]) | inhibition of growth at 10 µM (MCF7 [2]) | inhibition of growth at 10 µM (A549 [4]) | inhibition of growth at 1 µM (MCF7 [3]) | other results
80% | CC(C)c1ccc(Nc2ccc(C(=O)C(Cl)Cl)cc2[N+](=O)[O-])cc1 | 75.2% | 94% | 97% | 38.6% | IC50 (PC-3; [8]): 0.38 µM; IC50 (A549 [5]; [9]): 0.33 µM; IC50 (A-375; [10]): 0.9 µM; IC50 (SH-SY5Y; [11]): 1 µM; IC50 (HCT-116; [12]): 0.7 µM; EC50 [6]: 0.34 µM; IC50 (L02; [13]): 1.5 µM; IC50 (MCF7 [7]; [14]): 1.21 µM
50.1% | O=C(c1ccc(Nc2ccc(F)cc2)c([N+](=O)[O-])c1)C(Cl)Cl | 23.2% | 97.8% | 98.9% | 17.9% | 
66.4% | COc1ccc(Nc2ccc(C(=O)C(Cl)Cl)cc2[N+](=O)[O-])cc1OC | 40.5% | 90.5% | 96.6% | 24.2% | 
26.5% | O=C(c1ccc(-c2ccsc2)c([N+](=O)[O-])c1)C(Cl)Cl | 14.4% | 43.5% | 94.4% | 7.5% | 
98.7% | CN(C)C(=O)c1ccc(S(=O)(=O)c2ccc(NC(=O)[C@@](C)(O)C(F)(F)F)c(Cl)c2)cc1 |  |  |  |  | IC50 (PC-3; pc-3): Not Active; growth inhibition (GI) (A549 [1]): inactive; IC50 (A549 [5]; a549): Not Active; IC50 (A-375; a-375): Not Active; growth inhibition (GI) (MCF7 [2]): inactive; IC50 (SH-SY5Y; sh-sy5y): Not Active; IC50 (HCT-116; hct-116): Not Active; growth inhibition (GI) (MCF7 [3]): inactive; EC50 [6]: 0.053 µM; IC50 (L02; l02): Not Active; IC50 (MCF7 [7]; mcf7): Not Active; growth inhibition (GI) (A549 [4]): inactive
20.5% | O=C(c1ccc(-n2ccnc2)c([N+](=O)[O-])c1)C(Cl)Cl | 30.5% | 90.5% | 96.6% | 24.2% | 
25.6% | O=C(c1ccc(-c2ccccc2)c([N+](=O)[O-])c1)C(Cl)Cl | 8.9% | 56.2% | 92.6% | 15.8% | 
17.3% | O=C(c1ccc(C2CC2)c([N+](=O)[O-])c1)C(Cl)Cl | 40.1% | 87.8% | 95.9% | 31.3% | 
39.4% | CC(C)c1ccc(Oc2ccc(C(=O)C(Cl)Cl)cc2[N+](=O)[O-])cc1 | 12.5% | 85.7% | 90.7% | 28.7% | 
64.4% | Cc1ccc(Nc2ccc(C(=O)C(Cl)Cl)cc2[N+](=O)[O-])cc1 | 48.1% | 88.9% | 97.3% | 12.1% | 
55.7% | COc1ccc(Nc2ccc(C(=O)C(Cl)Cl)cc2[N+](=O)[O-])cc1 | 45% | 95.9% | 97.7% | 29.2% | 
 | COc1cccc2c1C(=O)c1c(O)c3c(c(O)c1C2=O)C[C@@](O)(C(=O)CO)C[C@@H]3O[C@H]1C[C@H](N)[C@H](O)[C@H](C)O1 [DOXORUBICIN] | 81.2% | 97.5% | 98.5% | 59.8% | 
21.4% | O=C(c1ccc(-c2ccc(OC(F)(F)F)cc2)c([N+](=O)[O-])c1)C(Cl)Cl | 36.3% | 97.8% | 93.6% | 24.7% | 
32.4% | O=C(c1ccc(N2CCCC2)c([N+](=O)[O-])c1)C(Cl)Cl | 30.6% | 94.6% | 97.3% | 23% | 
 | O=C([O-])C(Cl)Cl.[Na+] [SODIUM DICHLOROACETATE] |  |  |  |  | IC50 (PC-3; [8]): 15700 µM; IC50 (A549 [5]; [9]): 19500 µM; IC50 (A-375; [10]): 20100 µM; IC50 (SH-SY5Y; [11]): 17400 µM; IC50 (HCT-116; [12]): 9800 µM; IC50 (L02; [13]): 21700 µM; IC50 (MCF7 [7]; [14]): 13400 µM
5.9% | Cc1ccc(-c2ccc(C(=O)C(Cl)Cl)cc2[N+](=O)[O-])cc1 | 13.8% | 89.1% | 96% | 26.4% | 
8.1% | O=C(c1ccc(-n2ccnc2[N+](=O)[O-])c([N+](=O)[O-])c1)C(Cl)Cl |  | 21.4% | 80.9% |  | growth inhibition (GI) (A549 [1]): inactive; growth inhibition (GI) (MCF7 [3]): inactive
12.1% | O=C(c1ccc(-c2ccc(F)cc2)c([N+](=O)[O-])c1)C(Cl)Cl | 44.7% | 91.6% | 95.3% | 30.8% | 
40.2% | O=C(c1ccc(N2CCCCC2)c([N+](=O)[O-])c1)C(Cl)Cl | 38.9% | 95.8% | 97.1% | 22.4% | 
68.7% | CCOc1ccc(Nc2ccc(C(=O)C(Cl)Cl)cc2[N+](=O)[O-])cc1 | 52.9% | 93.8% | 97.4% | 18.8% | 
17.4% | O=C(c1ccc(-n2cncn2)c([N+](=O)[O-])c1)C(Cl)Cl |  | 11.9% | 58.9% |  | growth inhibition (GI) (A549 [1]): inactive; growth inhibition (GI) (MCF7 [3]): inactive
60.7% | O=C(c1ccc(Nc2ccccc2)c([N+](=O)[O-])c1)C(Cl)Cl | 46.1% | 97.1% | 97.4% | 26.3% | 
17.5% | O=C(c1ccc(NC2CC2)c([N+](=O)[O-])c1)C(Cl)Cl | 21.6% | 96% | 95.7% | 25.7% | 
36.9% | O=C(c1ccc(N2CCOCC2)c([N+](=O)[O-])c1)C(Cl)Cl | 10.1% | 90.4% | 95.6% | 18.9% | 
88.2% | CN(C)c1ccc(Nc2ccc(C(=O)C(Cl)Cl)cc2[N+](=O)[O-])cc1 | 75% | 93.2% | 98.6% | 31.6% | 
19.5% | CC(C)c1ccc(Sc2ccc(C(=O)C(Cl)Cl)cc2[N+](=O)[O-])cc1 | 12.9% | 79.8% | 76.3% | 18.9% | 

Compound | inhibition (Homo sapiens) | inhibition of growth at 1 µM (A549 [1]) | inhibition of growth at 10 µM (MCF7 [2]) | inhibition of growth at 10 µM (A549 [4]) | inhibition of growth at 1 µM (MCF7 [3]) | other results
O=C(c1ccc(N2CCNCC2)c([N+](=O)[O-])c1)C(Cl)Cl | 48.6% | 22.6% | 57% | 93.1% |  | growth inhibition (GI) (MCF7 [3]): inactive
